# Assay results reported in PMC7993281 (Clinical and Translational Science, 2020).
# Experiments:
# [1] = Single-ascending dose; format: in vivo, human; conditions: for Tmax / half-life / CL renal: human, oral; for Tmax / half-life: plasma
# Method in brief: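 Healthy men, single oral 10–2,000 mg after a 10-hour fast. The 300 mg cohort was repeated 30 min after a high-fat, high-calorie breakfast following at least 7 days washout. Plasma sampled up to 48 h; 300 mg urine collected at 0–12, 12–24 and 24–48 h. Validated LC-MS/MS with noncompartmental analysis. Fed/fasted GMR with 90% CI; Tmax compared by nonparametric median difference.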
# [2] = test system: non‐lysosomal glucosylceramidase (GBA2) vs glucosylceramide synthase (GCS); assay: Relative inhibitory potency on GBA2 versus GCS; format: biochemical
# [3] = test system: glucosylceramide (GlcCer) plasma concentration; assay: MAD study pharmacodynamics: plasma GlcCer; format: in vivo, human
# Method in brief: (§1)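 Healthy men and women (1:1), 8 active and 2 placebo per cohort. Oral 30, 100, 300 or 1,000 mg b.i.d. for 7 days. Morning dose after a 10-hour fast, evening dose 2 hours after dinner. Plasma sampled on Days 1, 2, 4 and 7 and at 24, 48 and 72 h after the last dose. Validated LC-MS/MS. Percent change from Day 1 predose.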
# [4] = test system: lactosylceramide (LacCer) plasma concentration; assay: MAD study pharmacodynamics: plasma LacCer; format: in vivo, human; conditions: 72 hours after the last dose
# Method in brief: as §1
# [5] = Cardiodynamic and exposure-response analysis of QT interval; format: in vivo, human
# [6] = SAD study tolerability/safety; format: in vivo, human
# Method in brief: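 Healthy men aged 18–55 years, single oral doses of 10–2,000 mg, 6 active and 2 placebo per cohort, staggered dosing. Fasted dosing, plus a fed period in the 300 mg cohort after at least 7 days washout. Subjects were confined until 48 h post-dose, with follow-up at 29–34 days. AEs, vital signs, ECG, examination and laboratory tests were summarised descriptively.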
# [7] = test system: globotriaosylceramide (Gb3) plasma concentration; assay: MAD study pharmacodynamics: plasma Gb3; format: in vivo, human; conditions: after last dose
# [8] = Multiple-ascending dose; format: in vivo, human
# Method in brief: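 Oral 30, 100, 300 or 1,000 mg b.i.d. for 7 days in healthy men and women, n = 8 active per dose. Plasma sampled for 12 h on Day 1, at trough on Days 2–6, and up to 72 h after the last dose. Urine collected predose Day 1 and 0–12 h on Day 7. Validated LC-MS/MS. Noncompartmental analysis gave AUCτ, accumulation index and CLR.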
# [9] = SAD, all doses, fasted conditions, 36 subjects
# [10] = Day 7, 30 mg b.i.d., geometric mean (95% CI)
# [11] = Day 7, 100 mg b.i.d., geometric mean (95% CI)
# [12] = Day 7, 300 mg b.i.d., geometric mean (95% CI)
# [13] = Day 7, 1,000 mg b.i.d., geometric mean (95% CI)
# [14] = both, human, plasma, oral, 30 mg
structure (smiles),measurement,setting,value
"CCCCCN1C[C@H](O)[C@@H](O)[C@H](O)[C@@H]1CO [sinbaglustat, (2S,3R,4R,5S)‐2‐(hydroxymethyl)‐1‐pentylpiperidine‐3,4,5‐triol]",fraction of dose excreted unchanged in urine,[1]; 300 mg single dose,About half
same,"median difference in Tmax, fed vs fasted","[1]; 300 mg single dose, high‐fat, high‐calorie meal, 90% CI 0.50–1.70",1 h
same,Tmax,"[1]; 100 mg, single dose 100 mg, fasted, median (range)",1.4 h
same,Tmax,"[1]; 300 mg, single dose 300 mg fasted, median (range)",0.9 h
same,Tmax,"[1]; 300 mg, single dose 300 mg fed, median (range)",2.25 h
same,half-life,[1]; 1000 mg,11.6 h
same,Tmax,"[1]; 1000 mg, single dose 1,000 mg, fasted, median (range)",1.5 h
same,Tmax,"[1]; 2000 mg, single dose 2,000 mg, fasted, median (range)",2 h
same,CL renal,"[1]; urine and plasma, 300 mg",225 mL/min
same,CL renal,"[1]; male, plasma and urine, 300 mg",225 mL/min
same,half-life,[1]; male,~12 h
same,Tmax,"[1]; male, across single doses 10 to 2,000 mg",0.9 to 2 h
same,duration of distribution phase,[1]; single dose,~ 24 hours
same,"UPE, percentage of dose excreted unchanged in urine","[1]; single dose 300 mg fasted, geometric mean (95% CI)","48.74 (43.53, 54.59) %"
same,potency in inhibiting GBA2 relative to GCS,[2],50 fold
same,GlcCer during the treatment period,[3]; 30 mg b.i.d.,remained at baseline
same,GlcCer increase from baseline concentration,"[3]; 30 mg b.i.d., 72 hours after the last dose",32%
same,GlcCer percentage change from baseline,"[3]; 100 mg b.i.d., 48 hours after the last dose",–7%
same,GlcCer percentage change from baseline,"[3]; 300 mg b.i.d., 72 hours after the last dose",–1%
same,GlcCer percentage change from baseline,"[3]; 1,000 mg b.i.d., 72 hours after the last dose",–19%
same,reduction in GlcCer,"[3]; highest tested dose (1,000 mg b.i.d.), repeated treatment",72%
same,LacCer percentage change from baseline,[4]; 30 mg b.i.d.,–8%
same,LacCer percentage change from baseline,"[4]; 1,000 mg b.i.d.",–33%
same,"effect on QTcF, HR, PR, and QRS intervals",[5]; change‐from‐baseline and placebo‐adjusted change‐from‐baseline,no clinically relevant effect
same,slope of concentration–ΔΔQTcF relationship,"[5]; linear mixed‐effects model, 90% CI −0.00008 to 0.00056, statistically nonsignificant",0.0002 ms per ng/mL
same,treatment effect‐specific intercept,"[5]; linear mixed‐effects model, nonstatistically significant",-2.7 ms
same,"AEs in the 30, 300, and 2,000 mg cohort",[6]; SAD,No AE was reported
same,Dizziness (subjects),[6]; SAD 10 mg (n = 6),1
same,Number of subjects with at least 1 AE,[6]; SAD 10 mg (n = 6),1
same,Total number of AEs,[6]; SAD 10 mg (n = 6),1
same,Number of subjects with at least 1 AE,[6]; SAD 100 mg (n = 6),3
same,Rash (subjects),[6]; SAD 100 mg (n = 6),1
same,Total number of AEs,[6]; SAD 100 mg (n = 6),3
same,AEs under fed conditions,[6]; SAD 300 mg fed,no AE was reported
same,Headache (subjects),"[6]; SAD 1,000 mg (n = 6)",2
same,Nausea (subjects),"[6]; SAD 1,000 mg (n = 6)",1
same,Number of subjects with at least 1 AE,"[6]; SAD 1,000 mg (n = 6)",3
same,Palpitations (subjects),"[6]; SAD 1,000 mg (n = 6)",1
same,Viral upper respiratory tract (subjects),"[6]; SAD 1,000 mg (n = 6)",1
same,Vomiting (subjects),"[6]; SAD 1,000 mg (n = 6)",1
same,subjects reporting AEs (of 36 treated),"[6]; SAD, all doses, fasted conditions",7
same,subjects reporting AEs,[6]; [9],19%
same,total AEs reported,[6]; [9],13
same,"serious AEs, severe AEs, AEs leading to discontinuation","[6]; whole study (SAD and MAD), up to end‐of‐study","No serious AEs, severe AEs, or AEs leading to study or treatment discontinuation occurred"
same,Gb3 mean percentage change from baseline after treatment stop,[7],remained stable for 3 days after treatment stop
same,"AI, accumulation index",[8]; [10],"1.085 (0.993, 1.185)"
same,"UPE, percentage of dose excreted unchanged in urine",[8]; [10],"55.12 (52.08, 58.34) %"
same,"AI, accumulation index",[8]; [11],"1.037 (0.930, 1.156)"
same,"UPE, percentage of dose excreted unchanged in urine",[8]; [11],"53.55 (44.68, 64.19) %"
same,"AI, accumulation index",[8]; [12],"1.101 (1.012, 1.198)"
same,"UPE, percentage of dose excreted unchanged in urine",[8]; [12],"48.35 (40.84, 57.24) %"
same,"AI, accumulation index",[8]; [13],"1.001 (0.942, 1.064)"
same,"UPE, percentage of dose excreted unchanged in urine",[8]; [13],"45.54 (41.54, 49.92) %"
same,increased exposure (Cmax and AUCτ) in female compared to male subjects,"[8]; all dose groups combined, steady‐state",around 30%
same,time to steady‐state concentrations,[8]; b.i.d. dosing,≤ 2 days
same,accumulation after multiple doses,[8]; b.i.d. for 7 days,did not accumulate
same,AUC,[8]; [14],1310 ng·h/mL
same,AUC(0-t),[8]; [14],1200 ng·h/mL
same,Cmax,"[8]; both, human, plasma, oral, 30 mg, Cmax, Day 7, 30 mg b.i.d., geometric mean (95% CI)",413 ng/mL
